By IC50 is commonly meant the concentration that inhibits the measured activity by half. In general, Ki refers to the dissociation constant of the complex between target and ligand, obtained from inhibition or displacement. As usually defined, the inhibition is how much of the control response was suppressed. A word on the ED50: it is the dose at which the effect has come halfway, by size or by number of responders.

This note sets out measurements from ChEMBL document CHEMBL1671834, “Novel 3-aryl indoles as progesterone receptor antagonists for uterine fibroids” (ACS Med Chem Lett, 2011).

Each structure is given as a SMILES string. Activity calls are given as the source filed them. The rule behind the calls is not given here.

For assay [1], the target named is T1, Progesterone receptor (Homo sapiens, UniProt P06401).
T1 sequence (P06401 whole entry): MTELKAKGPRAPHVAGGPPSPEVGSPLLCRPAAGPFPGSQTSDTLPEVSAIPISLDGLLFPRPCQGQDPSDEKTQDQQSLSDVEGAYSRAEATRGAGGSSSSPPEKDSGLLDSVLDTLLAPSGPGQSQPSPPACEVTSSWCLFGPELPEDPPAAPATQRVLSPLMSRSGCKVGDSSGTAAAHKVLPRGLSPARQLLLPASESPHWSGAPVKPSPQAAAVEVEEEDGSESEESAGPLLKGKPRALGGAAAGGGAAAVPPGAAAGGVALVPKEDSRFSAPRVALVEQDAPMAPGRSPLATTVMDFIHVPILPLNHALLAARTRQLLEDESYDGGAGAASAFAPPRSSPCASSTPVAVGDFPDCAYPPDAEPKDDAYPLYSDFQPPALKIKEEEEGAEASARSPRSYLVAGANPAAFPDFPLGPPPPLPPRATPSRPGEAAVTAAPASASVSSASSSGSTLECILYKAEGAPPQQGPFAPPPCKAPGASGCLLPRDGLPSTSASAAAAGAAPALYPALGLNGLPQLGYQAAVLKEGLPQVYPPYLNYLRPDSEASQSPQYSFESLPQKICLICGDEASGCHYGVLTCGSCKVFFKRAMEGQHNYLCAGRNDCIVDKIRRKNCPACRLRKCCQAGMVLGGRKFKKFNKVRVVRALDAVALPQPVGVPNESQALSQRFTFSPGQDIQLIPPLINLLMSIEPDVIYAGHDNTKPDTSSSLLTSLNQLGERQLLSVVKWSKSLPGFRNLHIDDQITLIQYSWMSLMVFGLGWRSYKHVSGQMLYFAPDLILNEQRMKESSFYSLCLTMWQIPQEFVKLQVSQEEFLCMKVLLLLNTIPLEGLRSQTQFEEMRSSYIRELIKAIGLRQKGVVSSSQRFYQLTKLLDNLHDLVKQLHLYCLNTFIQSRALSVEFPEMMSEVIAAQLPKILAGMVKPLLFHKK
Briefly: Antagonist activity at human progesterone receptor expressed in HEK293 cells assessed as inhibition of […]-induced transcriptional activity by GRE-driven luciferase reporter gene assay. In kind it is functional, cell-based. An outline of the steps:
(§1)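 Transcription assay in HEK293 cells cotransfected with full-length human receptor. Values are geometric means of at least duplicate determinations.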
For orientation: Reporter assays use an easily measured gene product as a stand-in for the process of interest.

Assay [2] concerns the target T1, Progesterone receptor. Briefly: Displacement of [3H]methyltrienolone from human progesterone receptor expressed in HEK293 cells. In kind it is cell-based. An outline of the steps:
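Competitive binding to recombinant full-length human receptors against tritium-labelled standards. Values are geometric means of at least duplicate determinations.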

In assay [3] the target is T2, Progesterone receptor (Homo sapiens) (UniProt P06401).
T2 sequence (whole entry): T1 sequence (P06401 whole entry)
Nature of the assay: Antagonist activity at human progesterone receptor expressed in HEK293 cells assessed as inhibition of […]-induced transcriptional activity by GRE-driven luciferase reporter gene assay relative to untreated control. In kind it is functional, cell-based. Also noted: concentration or dose not given beside the values. As to conditions: concentration not given here. An outline of the steps:
as §1

In a further assay the target is T3, Androgen receptor (Homo sapiens, UniProt P10275).
T3 sequence (P10275 whole entry): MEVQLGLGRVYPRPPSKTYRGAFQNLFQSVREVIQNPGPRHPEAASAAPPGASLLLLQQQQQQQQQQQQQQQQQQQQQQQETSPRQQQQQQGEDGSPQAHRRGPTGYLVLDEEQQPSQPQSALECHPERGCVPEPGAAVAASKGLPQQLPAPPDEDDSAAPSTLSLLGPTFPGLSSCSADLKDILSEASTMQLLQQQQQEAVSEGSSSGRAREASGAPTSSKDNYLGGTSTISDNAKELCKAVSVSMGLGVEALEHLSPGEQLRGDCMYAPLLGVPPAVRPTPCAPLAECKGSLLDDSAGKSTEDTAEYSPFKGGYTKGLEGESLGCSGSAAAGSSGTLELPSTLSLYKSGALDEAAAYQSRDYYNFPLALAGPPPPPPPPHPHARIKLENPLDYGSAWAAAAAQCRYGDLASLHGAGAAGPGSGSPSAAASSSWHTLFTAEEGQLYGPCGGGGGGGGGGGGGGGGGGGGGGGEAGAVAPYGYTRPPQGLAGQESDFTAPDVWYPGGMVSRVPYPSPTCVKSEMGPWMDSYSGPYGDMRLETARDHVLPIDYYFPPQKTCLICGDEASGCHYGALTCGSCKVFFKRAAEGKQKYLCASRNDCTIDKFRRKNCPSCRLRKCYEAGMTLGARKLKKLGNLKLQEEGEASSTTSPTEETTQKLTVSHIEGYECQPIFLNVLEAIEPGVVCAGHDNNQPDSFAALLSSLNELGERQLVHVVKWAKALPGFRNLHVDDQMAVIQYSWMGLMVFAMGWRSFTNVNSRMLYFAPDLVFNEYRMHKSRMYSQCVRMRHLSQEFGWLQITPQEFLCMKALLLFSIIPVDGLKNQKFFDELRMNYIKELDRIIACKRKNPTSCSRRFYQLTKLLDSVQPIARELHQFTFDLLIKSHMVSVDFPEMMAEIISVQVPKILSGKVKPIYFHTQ
Briefly: Displacement of [3H]methyltrienolone from human androgen receptor expressed in HEK293 cells. In kind it is cell-based. On the technique in general: Displacement assays read how much labelled ligand stays bound in the presence of the test substance.

In assay [4] the target is T4, Mineralocorticoid receptor (Homo sapiens) (UniProt P08235).
T4 sequence (whole entry): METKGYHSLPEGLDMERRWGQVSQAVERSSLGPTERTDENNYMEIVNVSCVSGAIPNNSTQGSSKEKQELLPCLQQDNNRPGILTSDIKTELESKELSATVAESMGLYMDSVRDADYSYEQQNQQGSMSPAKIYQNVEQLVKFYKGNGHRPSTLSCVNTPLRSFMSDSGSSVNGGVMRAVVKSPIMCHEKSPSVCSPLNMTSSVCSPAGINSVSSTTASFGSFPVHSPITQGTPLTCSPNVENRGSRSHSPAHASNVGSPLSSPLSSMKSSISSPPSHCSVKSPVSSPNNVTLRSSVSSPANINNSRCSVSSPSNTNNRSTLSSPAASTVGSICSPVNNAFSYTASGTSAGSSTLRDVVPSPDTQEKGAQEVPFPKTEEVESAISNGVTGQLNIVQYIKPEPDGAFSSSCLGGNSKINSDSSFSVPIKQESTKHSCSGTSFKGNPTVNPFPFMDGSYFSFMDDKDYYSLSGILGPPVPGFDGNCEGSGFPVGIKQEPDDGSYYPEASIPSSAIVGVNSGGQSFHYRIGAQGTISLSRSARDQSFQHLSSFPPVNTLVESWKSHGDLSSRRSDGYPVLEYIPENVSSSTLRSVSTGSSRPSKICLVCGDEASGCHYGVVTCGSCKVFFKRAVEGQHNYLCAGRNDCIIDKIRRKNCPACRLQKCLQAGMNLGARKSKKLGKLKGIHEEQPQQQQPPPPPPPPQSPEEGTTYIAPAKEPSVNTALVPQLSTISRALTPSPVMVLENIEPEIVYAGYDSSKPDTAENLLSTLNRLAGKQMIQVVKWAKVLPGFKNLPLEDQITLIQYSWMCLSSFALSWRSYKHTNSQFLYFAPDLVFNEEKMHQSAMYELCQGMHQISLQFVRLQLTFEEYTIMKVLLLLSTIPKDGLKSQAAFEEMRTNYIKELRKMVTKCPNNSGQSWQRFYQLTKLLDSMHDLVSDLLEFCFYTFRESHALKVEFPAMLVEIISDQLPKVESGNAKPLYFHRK
Briefly: Antagonist activity at human mineralocorticoid receptor expressed in HEK293 cells assessed as inhibition of […]-induced transcriptional activity by GRE-driven luciferase reporter gene assay relative to untreated control. In kind it is functional, cell-based. As to conditions: concentration not given here. Set-up: concentration or dose not given beside the values. An outline of the steps:
as §1

Assay [5] deals with Oryctolagus cuniculus. Nature of the assay: Agonist activity at progesterone receptor in sc dosed estrogen-primed immature New Zealand White rabbit assessed as stimulation of progesterone-induced endometrial transformation by McPhail assay. In kind it is functional, organism-based. The method, boiled down: (§2)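 Immature rabbits primed with estrogen, dosed sc without progesterone. Endometrial transformation scored by McPhail Index.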

The subject of assay [6] is Oryctolagus cuniculus. Briefly: Antagonist activity at progesterone receptor in estrogen-primed immature New Zealand White rabbit assessed as inhibition of progesterone-induced endometrial transformation at 1 mg/kg, sc by McPhail assay. In kind it is functional, organism-based. Set-up: dose 1 mg/kg. An outline of the steps:
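Immature rabbits primed with estrogen, given progesterone 1 mg/kg with test compound at various sc doses. Endometrial transformation scored by McPhail Index.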

Assay [7] concerns Oryctolagus cuniculus. Nature of the assay: Agonist activity at progesterone receptor in estrogen-primed immature New Zealand White rabbit assessed as stimulation of progesterone-induced endometrial transformation at 30 mg/kg, sc by McPhail assay. In kind it is functional, organism-based. Set-up: dose 30 mg/kg. The method, boiled down:
as §2

Another assay relates to Rattus norvegicus. Nature of the assay: Antagonist activity at progesterone receptor in orally dosed ovariectomized Sprague-Dawley rat assessed as reversal of R5020-induced down-regulation of estradiol-induced increase in complement 3 mRNA expression by C3 rat uterine assay. In kind it is functional. As to conditions: po. The method, boiled down:
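Ovariectomized rats dosed orally (mg/kg dose response). Estrogen (E2, 0.05 mg/kg) induces complement C3 mRNA in uterus. Progestin R5020 (0.1 mg/kg) down-regulates it. Read-out is reversal of the R5020 effect, expressed as fold over asoprisnil (5 mg/kg). ED50 derived from the dose response.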

For `C[C@](c1ccc(F)cc1F)(c1c[nH]c2c(NS(C)(=O)=O)cccc12)C1CC1`, the IC50 on Progesterone receptor [1] turned out to be 2020 nM. The Ki at Progesterone receptor [2] was 1230 nM; on Androgen receptor, 676 nM. Besides, the values for the inhibition in [3] and in assay [4] were 94.5% and 87%, respectively.

Turning to `C[C@@](c1ccc(F)cc1F)(c1c[nH]c2c(NS(C)(=O)=O)cccc12)C1CC1`, the IC50 at Progesterone receptor [1] is 715 nM. The Ki at Progesterone receptor [2] was 464 nM; on Androgen receptor it was 211 nM. For the same compound, the inhibition in assay [3] amounted to 89.7%; in assay [4], 62.9%.

`CC#C[C@]1(O)CC[C@H]2[C@@H]3CCC4=CC(=O)CCC4=C3[C@@H](c3ccc(N(C)C)cc3)C[C@@]21C`: the outcome with Oryctolagus cuniculus [5] was inactive. Further, in the assay with Oryctolagus cuniculus [6], the result was Active.

`COC[C@]1(OC)CC[C@H]2[C@@H]3CCC4=CC(=O)CCC4=C3[C@@H](c3ccc(/C=N/O)cc3)C[C@@]21C` [ASOPRISNIL]: the result in the assay with Oryctolagus cuniculus [7] and in the assay with Oryctolagus cuniculus [6] was Active. Further, in the assay with Rattus norvegicus, the ED50 amounted to 0.31 mg/kg.
